Measured values taken from ChEMBL document CHEMBL4433210, “Synthesis and Evaluation of Bifunctional Aminothiazoles as Antiretrovirals Targeting the HIV-1 Nucleocapsid Protein” (ACS Med Chem Lett, 2019).
Calls of active or inactive are those of the source.

Key:
[1] = Inhibition of synthesized Nucleocapsid protein (11 to 55 residues) assessed as reduction in NC-induced cTAR DNA destabilization pre-treated with cTAR and Nucleocapsid (11-55) for 15 mins followed by compound addition at 10 uM by spectroflurometry relative to control
Summary of the method: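 NC chaperone inhibition assay: fluorescence monitoring of NC-induced destabilization of cTAR DNA labelled with Alexa488 at the 5′ end and Dabcyl quencher at the 3′ end. Compound is tested at 10 μM.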

[2] = system: Human immunodeficiency virus 1; experiment: Antiviral activity against wild-type HIV1 NL4-3 infected in human TZM-bl cells infected with supernatants from virus-infected human HeLa P4.R5MAGI cells treated with compound for 72 hrs assessed as reduction in viral replication after 48 hrs by bright Glo-luciferase reporter gene assay; type: functional, organism-based; conditions: Human immunodeficiency virus 1, NL4-3
[3] = system: Human immunodeficiency virus 1; experiment: Antiviral activity against HIV1 12229 harboring non-nucleoside reverse transcriptase L100I/K103N/H221Y mutant infected in human TZM-bl cells infected with supernatants from virus-infected human MT2 cells treated with compound for 72 hrs assessed as reduction in viral replication after 48 hrs by bright Glo-luciferase reporter gene assay; type: functional, organism-based; conditions: Human immunodeficiency virus 1, 12229
Summary of the method: (§1)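 BiCycle assay: MT-2 cells infected with a drug-resistant HIV-1 strain in the presence of compound dilutions. Virus produced in this first round is then measured by infecting TZM-bl cells. The readout is IC50.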

[4] = system: Human immunodeficiency virus 1; experiment: Selectivity ratio of IC50 for HIV1 7400 harboring nucleoside reverse transcriptase M41L/D67N/M184V/L210W/T215Y mutant infected in human MT2 cells to IC50 for HIV1 NL4-3 infected in human MT2 cells; type: functional
Summary of the method: (§2)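 Fold change is the IC50 against the resistant strain divided by the IC50 against the wild-type NL4–3 reference. Both IC50 values come from the BiCycle assay (MT-2 infection, then TZM-bl readout of progeny virus).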

[5] = system: Human immunodeficiency virus 1; experiment: Selectivity ratio of IC50 for HIV1 12229 harboring non-nucleoside reverse transcriptase L100I/K103N/H221Y mutant infected in human MT2 cells to IC50 for HIV1 NL4-3 infected in human MT2 cells; type: functional; summary of the method: as §2
[6] = system: Human immunodeficiency virus 1; experiment: Antiviral activity against HIV1 12231 harboring non-nucleoside reverse transcriptase 103N/179F/181C mutant infected in human TZM-bl cells infected with supernatants from virus-infected human MT2 cells treated with compound for 72 hrs assessed as reduction in viral replication after 48 hrs by bright Glo-luciferase reporter gene assay; type: functional, organism-based; conditions: Human immunodeficiency virus 1, 12231; summary of the method: as §1
[7] = Cytotoxicity against human PBMC cells assessed as reduction in cell viability after 7 days by MTS assay; type: cell-based; conditions: read-out: TD50
Summary of the method: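 Cytotoxicity in peripheral blood mononuclear cells by MTS assay, giving TD50. Only compounds that met the BiCycle IC50 ≤ 5 μM criterion and were positive in the NC inhibition assay were tested.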

[8] = system: Human immunodeficiency virus 1; experiment: Selectivity ratio of IC50 for HIV1 7401 harboring nucleoside reverse transcriptase M41L/E44D/D67N/T69D/M184V/L210W/T215Y mutant infected in human MT2 cells to IC50 for HIV1 NL4-3 infected in human MT2 cells; type: functional; summary of the method: as §2
[9] = system: Human immunodeficiency virus 1; experiment: Antiviral activity against wild-type HIV1 NL4-3 infected in human TZM-bl cells treated with compound assessed as reduction in viral replication after 48 hrs by bright Glo-luciferase reporter gene assay based monocycle assay; conditions: Human immunodeficiency virus 1, NL4-3
[10] = system: Human immunodeficiency virus 1; experiment: Selectivity ratio of IC50 for HIV1 12465 harboring protease M46I/I54V/Q58E/T74P/V82L/L90M mutant infected in human MT2 cells to IC50 for HIV1 NL4-3 infected in human MT2 cells; type: functional; summary of the method: as §2
[11] = system: Human immunodeficiency virus 1; experiment: Antiviral activity against wild-type HIV1 NL4-3 infected infected in human MT2 cells assessed as reduction in HIV1 intracellular genomic RNA level at 5 uM and measured after 30 hrs post infection by TaqMan probe based RT-PCR analysis; type: functional, organism-based
Summary of the method: (§3)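 MT-2 cells were infected with NL4-3 at MOI 0.1 and incubated with test or reference agents at 20, 5 or 1 μM. Real-time PCR measured integrated HIV-1 DNA and intracellular and extracellular genomic HIV-1 RNA at 30 h post-infection. Levels are expressed as a percentage of the no-drug control culture.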

[12] = system: Human immunodeficiency virus 1; experiment: Antiviral activity against HIV1 11845 harboring integrase 140S/148H double mutant infected in human TZM-bl cells infected with supernatants from virus-infected human MT2 cells treated with compound for 72 hrs assessed as reduction in viral replication after 48 hrs by bright Glo-luciferase reporter gene assay; type: functional, organism-based; conditions: Human immunodeficiency virus 1, 11845; summary of the method: as §1
[13] = system: Human immunodeficiency virus 1; experiment: Antiviral activity against HIV1 7400 harboring nucleoside reverse transcriptase M41L/D67N/M184V/L210W/T215Y mutant infected in human TZM-bl cells infected with supernatants from virus-infected human MT2 cells treated with compound for 72 hrs assessed as reduction in viral replication after 48 hrs by bright Glo-luciferase reporter gene assay; type: functional, organism-based; conditions: Human immunodeficiency virus 1, 7400; summary of the method: as §1
[14] = system: Human immunodeficiency virus 1; experiment: Antiviral activity against HIV1 12465 harboring protease M46I/I54V/Q58E/T74P/V82L/L90M mutant infected in human TZM-bl cells infected with supernatants from virus-infected human MT2 cells treated with compound for 72 hrs assessed as reduction in viral replication after 48 hrs by bright Glo-luciferase reporter gene assay; type: functional, organism-based; conditions: Human immunodeficiency virus 1, 12465; summary of the method: as §1
[15] = system: Human immunodeficiency virus 1; experiment: Antiviral activity against wild-type HIV1 NL4-3 infected infected in human MT2 cells assessed as reduction in extracellular RNA at 5 uM and measured after 30 hrs post infection by Alu-LTR PCR protocol based method; type: functional, organism-based; summary of the method: as §3
[16] = Selectivity index, ratio of TD50 for cytotoxicity aginst human PBMC cells to IC50 for antiviral activity against wild type HIV1 NL4-3 infected in human TZM-bl cells assessed as reduction in viral replication after 48 hrs by bright Glo-luciferase reporter gene assay based BiCycle assay; type: toxicity, cell-based; conditions: read-out: Selectivity Index
Summary of the method: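 SI calculated as TD50 from the PBMC MTS assay divided by IC50 from the BiCycle antiviral assay (MT-2 infection followed by TZM-bl read-out).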

[17] = system: Human immunodeficiency virus 1; experiment: Antiviral activity against HIV1 11808 harboring protease L10F/K20T/V32I/L33F/I54V/G73S/I84V/L89V/L90M mutant infected in human TZM-bl cells infected with supernatants from virus-infected human MT2 cells treated with compound for 72 hrs assessed as reduction in viral replication after 48 hrs by bright Glo-luciferase reporter gene assay; type: functional, organism-based; conditions: Human immunodeficiency virus 1, 11808; summary of the method: as §1
[18] = system: Human immunodeficiency virus 1; experiment: Antiviral activity against wild type HIV1 NL4-3 infected in human TZM-bl cells assessed as reduction in viral replication after 48 hrs by bright Glo-luciferase reporter gene assay based BiCycle assay; type: functional, organism-based; conditions: Human immunodeficiency virus 1, NL4-3, TZM-bl
Summary of the method: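 BiCycle format: MT-2 cells infected with wild-type NL4-3 in the presence of compound dilutions. Virus produced in this first round was then quantified by infecting TZM-bl cells. IC50 was derived from the dose-response data.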

[19] = system: Human immunodeficiency virus 1; experiment: Selectivity ratio of IC50 for HIV1 11808 harboring protease L10F/K20T/V32I/L33F/I54V/G73S/I84V/L89V/L90M mutant infected in human MT2 cells to IC50 for HIV1 NL4-3 infected in human MT2 cells; type: functional; summary of the method: as §2
[20] = system: Human immunodeficiency virus 1; experiment: Antiviral activity against HIV1 7401 harboring nucleoside reverse transcriptase M41L/E44D/D67N/T69D/M184V/L210W/T215Y mutant infected in human TZM-bl cells infected with supernatants from virus-infected human MT2 cells treated with compound for 72 hrs assessed as reduction in viral replication after 48 hrs by bright Glo-luciferase reporter gene assay; type: functional, organism-based; conditions: Human immunodeficiency virus 1, 7401; summary of the method: as §1
[21] = system: Human immunodeficiency virus 1; experiment: Antiviral activity against wild-type HIV1 NL4-3 infected infected in human MT2 cells assessed as reduction in HIV1 extracellular genomic RNA level at 5 uM and measured after 30 hrs post infection by TaqMan probe based RT-PCR analysis; type: functional, organism-based; summary of the method: as §3
[22] = system: Human immunodeficiency virus 1; experiment: Selectivity ratio of IC50 for HIV1 12231 harboring non-nucleoside reverse transcriptase 103N/179F/181C mutant infected in human MT2 cells to IC50 for HIV1 NL4-3 infected in human MT2 cells; type: functional; summary of the method: as §2
[23] = system: Human immunodeficiency virus 1; experiment: Antiviral activity against wild-type HIV1 NL4-3 infected infected in human MT2 cells assessed as reduction in HIV1 integrated DNA at 5 uM and measured after 30 hrs post infection by Alu-LTR PCR protocol based method; type: functional, organism-based; summary of the method: as §3
[24] = system: Human immunodeficiency virus 1; experiment: Selectivity ratio of IC50 for HIV1 11845 harboring integrase 140S/148H double mutant mutant infected in human MT2 cells to IC50 for HIV1 NL4-3 infected in human MT2 cells; type: functional; summary of the method: as §2
[25] = system: Human immunodeficiency virus 1; experiment: Antiviral activity against wild-type HIV1 NL4-3 infected infected in human MT2 cells assessed as reduction in intracellular RNA at 1 uM and measured after 30 hrs post infection by Alu-LTR PCR protocol based method; type: functional, organism-based; summary of the method: as §3
[26] = system: Human immunodeficiency virus 1; experiment: Antiviral activity against wild-type HIV1 NL4-3 infected infected in human MT2 cells assessed as reduction in extracellular RNA at 1 uM and measured after 30 hrs post infection by Alu-LTR PCR protocol based method; type: functional, organism-based; summary of the method: as §3
[27] = system: Human immunodeficiency virus 1; experiment: Antiviral activity against wild-type HIV1 NL4-3 infected infected in human MT2 cells assessed as reduction in intracellular RNA at 20 uM and measured after 30 hrs post infection by Alu-LTR PCR protocol based method; type: functional, organism-based; summary of the method: as §3
[28] = system: Human immunodeficiency virus 1; experiment: Antiviral activity against wild-type HIV1 NL4-3 infected infected in human MT2 cells assessed as reduction in extracellular RNA at 20 uM and measured after 30 hrs post infection by Alu-LTR PCR protocol based method; type: functional, organism-based; summary of the method: as §3
[29] = system: Human immunodeficiency virus 1; experiment: Antiviral activity against wild-type HIV1 NL4-3 infected infected in human MT2 cells assessed as reduction in HIV1 intracellular genomic RNA level at 20 uM and measured after 30 hrs post infection by TaqMan probe based RT-PCR analysis; type: functional, organism-based; summary of the method: as §3
[30] = system: Human immunodeficiency virus 1; experiment: Antiviral activity against wild-type HIV1 NL4-3 infected infected in human MT2 cells assessed as reduction in HIV1 integrated DNA at 20 uM and measured after 30 hrs post infection by Alu-LTR PCR protocol based method; type: functional, organism-based; summary of the method: as §3
[31] = system: Human immunodeficiency virus 1; experiment: Antiviral activity against wild-type HIV1 NL4-3 infected infected in human MT2 cells assessed as reduction in HIV1 extracellular genomic RNA level at 20 uM and measured after 30 hrs post infection by TaqMan probe based RT-PCR analysis; type: functional, organism-based; summary of the method: as §3

SMILES: Nc1nc(-c2ccccc2OCc2ccc(C(=O)O)cc2)cs1
- inhibition [1]: 6%
- IC50 [2]: 95000 nM

SMILES: Nc1nc(CCOC(=O)c2ccc(COc3ccccc3-c3csc(N)n3)cc2)cs1.O=C(O)C(F)(F)F.O=C(O)C(F)(F)F
- IC50 [3]: 300 nM
- Ratio IC50 [4]: 0.4
- Ratio IC50 [5]: 1
- IC50 [6]: 700 nM
- CC50 at 168 h [7]: 16000 nM
- Ratio IC50 [8]: 1.5
- IC50 [9]: 1200 nM
- Ratio IC50 [10]: 1.2
- Activity [11]: Active
- IC50 [12]: 700 nM
- IC50 [13]: 100 nM
- IC50 [14]: 400 nM
- Activity [15]: Active
- selectivity ratio at 48 h [16]: 53
- IC50 [17]: 1100 nM
- inhibition [1]: 18%
- IC50 [18]: 300 nM
- Ratio IC50 [19]: 3.6
- IC50 [20]: 500 nM
- Activity [21]: Active
- Ratio IC50 [22]: 2.2
- Activity [23]: inactive
- Ratio IC50 [24]: 2.3

SMILES: CC(C)CN(C[C@@H](O)[C@H](Cc1ccccc1)NC(=O)O[C@H]1CO[C@H]2OCC[C@H]21)S(=O)(=O)c1ccc(N)cc1
- Activity [25]: inactive
- Activity [26]: Active

SMILES: Nc1nc(-c2ccc(OCc3cccc(C(=O)NCCNC(=O)c4ccc(COc5ccc(Cl)cc5-c5csc(N)n5)cc4)c3)cc2)cs1.O=C(O)C(F)(F)F.O=C(O)C(F)(F)F
- IC50 [3]: 1000 nM
- Activity [27]: inactive
- Ratio IC50 [4]: 0.9
- Ratio IC50 [5]: 1.2
- IC50 [6]: 6000 nM
- CC50 at 168 h [7]: > 50000 nM
- Ratio IC50 [8]: 1.8
- IC50 [9]: > 50000 nM
- Ratio IC50 [10]: 2
- Activity [28]: Active
- IC50 [12]: 2200 nM
- IC50 [13]: 700 nM
- IC50 [14]: 1600 nM
- Activity [29]: inactive
- selectivity ratio at 48 h [16]: > 63
- IC50 [17]: 600 nM
- inhibition [1]: 20%
- IC50 [18]: 800 nM
- Ratio IC50 [19]: 0.7
- IC50 [20]: 1400 nM
- Activity [30]: inactive
- Ratio IC50 [22]: 7.5
- Ratio IC50 [24]: 2.7
- Activity [31]: inactive
